According to the EternaBench riboswitch data:

System: MS2 coat protein
Experiment: apparent Kd, MS2 coat protein; higher = weaker binding; RNA-MaP array; FMN 200 µM where present
How it was run: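 Green signal was scaled to red-channel RNA signal and control-cluster median Fmax, and the apparent Kd was taken as the median of filtered per-cluster binding-curve fits. The binding series used SNAP-549-labelled MS2 coat protein from 0.7 or 1.5 nM, doubling to 3 µM, on designs transcribed by stalled E. coli RNA polymerase on Illumina sequencing-chip clusters. Each series ran without and then with constant ligand in 100 mM Tris-HCl pH 7.5, 80 mM KCl, 4 mM MgCl2, BSA, DTT, yeast tRNA and Tween-20.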

[1] = designed as: OFF switch for flavin mononucleotide, no ligand
[2] = ligand present: flavin mononucleotide, designed as: OFF switch for flavin mononucleotide
[3] = designed as: ON switch for flavin mononucleotide, no ligand
[4] = ligand present: flavin mononucleotide, designed as: ON switch for flavin mononucleotide

Sequence | apparent Kd [1] [nM] | apparent Kd [2] [nM] | apparent Kd [3] [nM] | apparent Kd [4] [nM]
UUGUUAAAUGAAGGAUAUACUUAACAUGAGGAUCACCCAUGUGGUGUUGUGAGUGAGUGAGUUUAGUAGAAGGUCAAUUCUUUU | 229 | 232 |  | 
GGAUAUAUGAAGGGCGAACGCGCACAUGAGGAUCACCCAUGUAGAAGGCGGUCCGCAACGCGGAUCGAGGAUAUAUAGUAUACG | 19.1 | 17.3 |  | 
AUAUAACAUGAGGAUCACCCAUGUCUCUAAAGUCGAGGAUAUGGGCAGGUUAUAUCCGAACCAGAAGGCGGGUUAU |  |  | 315 | 717
UGUAUGGACAGAGGAUAUACAGAUAGGAUCUACUAUCAAACAAUCCUCACAUGAGGAUCACCCAUGUAGAAGGCUGUCCAUACU | 105 | 809 |  | 
GUGCUUGUCGAAGGAUAUGGUUACAUGAGGAUCACCCAUGUUAUGCUUGGAAAAUUGUUUAGUUUCCAGAAGGUCGAUUAGUUG | 19.7 | 17.7 |  | 
CACGUACAUGAGGAUCACCCAUGUUAGGAUAUGCCGGGUAAGAGAAAACUAAAAAUCCGUAGAAGGGACGAAAC | 34.1 | 33.8 |  | 
UCCUAACCGUAGAAGGGUGACAUGAGGAUCACCCAUGUGCAGCAGCCGUGAACGGCCAUGCUGCCACAGGAUAUACGGAGGAGU |  |  | 26.1 | 55
CGUUUAUAUCGAGGAUAUAAGUCUAGGACAUGAGGAUCACCCAUGUAUGUCUUAGAAGGCGAUAUAAACAGCCUGUUACAGGCA |  |  | 35.3 | 6.96
GUAAAUCAUGUAGGAUAUGCAUGGCGAAGCUACGCAGAAGGACAUGAGGAUCACCCAUGUUAAAGCUACCGAGUUCGGUGGCAA | 133 | 162 |  | 
GACUGGGCAGGAUAUACAUGAGGAUCACCCAUGUGUCUGCGUCAGGCACGUGUAGACGGUAGAAGGGCCUACAC | 11.6 | 13.6 |  | 
CAGUAAUUCGAAGGAUAUGGUUACAUGAGGAUCACCCAUGUAUGAUUUGUGAUCUUAAAAUUGAUCCAGAAGGUCGAAUUACUG | 206 | 330 |  | 
AUUCCUCCUGUGAGGAUAUGCGUUUCGCACUCGUCGCAGAAGGCACAUGAGGAUCACCCAUGUGAGUUACCAAA | 14.8 | 20 |  | 
AGCUGUGGCCGAGGAUAUCUGAAAACUCAAACCGAAAUAUAAUCGGACAUGAGGAUCACCCAUGUAGAGAAGGCGGUCUCAGCA | 53 | 117 |  | 
GUAUAUAUGUGGUACAUGAGGAUCACCCAUGUGUCUUUACAUGAGGAUAUGGAUUCUAAUUGGAUCCAGAAGGCAUGUAUAUAC |  |  | 33 | 23.7
GUCUUCCUAGGAUAUACAUGAGGAUCACCCAUGUAAAGUUUCGUCAAAGGAUAAUCGAGUAGAAGGAGGUGGAU | 15 | 17.2 |  | 
GUAGCUAUCGGAGGAUAUGGGUUGCGGAAACGCACAUGAGGAUCACCCAUGUAAAUAAAUAAUUCCUAGAAGGCCGAUAGCUAC |  |  | 21 | 15
GCGAUGAUCGAGAAGGCCACUACAUGAGGAUCACCCAUGUCGUGGUGUAUUGGAGGAUAUCGAUCGGCGUCUUAUGAGGACAUG | 5.02 | 8.26 |  | 
GUUGCUUUCCGAGGAUAUUCCGGGCGUGGCUAUACAUGAGGAUCACCCAUGUGGCGGCCGCCUAGGGAGAAGGCGGGCUGCUUC |  |  | 15.9 | 15.7
CGGCGGAAAGGAUAUGCAUUAAUAUCAAUAUGUGGGCCACGACAUGAGGAUCACCCAUGUAGAAGGUUCAGCCG | 21.8 | 16.8 |  | 
UUGGACGUCGUAGGAUAUGUAGGAUAUUCCUACAUGAGGAUCACCCAUGUUGACAUGGAAGAAGGACAGAAGAACGAUGUCCAU |  |  | 161 | 4.92
AAAAAGUCAGGAUAUAGCAAAGGUCACGAAAGUGACAAAGGCUAGAAGGGACAUGAGGAUCACCCAUGUAAAAA | 31 | 39.1 |  | 
CCUAAGGAGGCAGGAUAUAGUGUGGUGGCCGGGCUCCCACGGCGAGCGGCACUAGAAGGGUCGUUACAUGAGGAUCACCCAUGU |  |  | 12.7 | 11.6
GGAGAGUUCACAGGAUAUCAUGGGUAGUUAUUUUGAGAAGGGUGAACAAGGAACAUGAGGAUCACCCAUGUAUCCUGGAAGGGC |  |  | 39.9 | 60.5
UUGUAGGAGACAGGAUAUGUACGGAAGGUUCACGUACAUGAGGAUCACCCAUGUCCAGACUUCAGACAGAAGGGUCACCAGGUG |  |  | 113 | 17.2
GGAUGCCGCUCAGGAUAUGUGGGUUGUCUAGUAUUUAGAUUCCACAUGAGGAUCACCCAUGUAACACAGAAGGGAGAUGGUGAU |  |  | 214 | 22.7
GGUACUCAAAGAGUACUUGGUCGAACAUGAGGAUCACCCAUGUAGGAUAUACAAAGCAAGAAGUAGUAGAAGGACAUGUGCAGC | 12.9 | 16.2 |  | 
GCGAUAAACGAGGAUAUCGUAUCGGAAACGAUACGAGAAGGUGUAACAUGAGGAUCACCCAUGUUCCUCAACGC | 38.4 | 38.4 |  | 
AUCAGCUGGUCAGGAUAUACGUCACUGCGUCAGCAGUGUGGUAAGAUCACAUGAGGAUCACCCAUGUAGAAGGGACGAGCUGAU | 14.5 | 286 |  | 

Sequence | apparent Kd [1] [nM] | apparent Kd [2] [nM] | apparent Kd [3] [nM] | apparent Kd [4] [nM]
UUAUACGUUGAGGAUAUGCGACUUAGUAUAGUUGUAGAAGGCGAUACAUGAGGAUCACCCAUGUUUAUGGGCAU | 220 | 300 |  | 
GCAUGAGACUAAGGAUAUGAUGUACCUAUAUGUGACAUGAGGAUCACCCAUGUGGUAAGUAUGAUUCAGAAGGUAGAGAUAUGC |  |  | 67.8 | 28.3
CCAACCGUAGGAUAUUCCAAGUCCGACAUGAGGAUCACCCAUGUGUUUCUCUGCGAUUUAGGAGAAGGGCGGUUGG | 349 | 474 |  | 
CCUCGGUAGACAGGAUAUCCUUACAUGAGGAUCACCCAUGUAGCAAGACAUGGAGAAGGGUCACUGUGGGUAAAAGCGCAUAUC |  |  | 225 | 14
GCAUACAUUCGAGGAUAUCGGUGAACAAAUUAACGAGAAGGCGAUAGAAUGUUUAAUCUUAUAAACAUGAGGAUCACCCAUGUA |  |  | 35.2 | 25.2
CGUAUGUCAGGAUAUGCGUAAGCCGGUCAGGGCGAGCGGCAGCAGAAGGGACAUGAGGAUCACCCAUGUUCGGG | 64.6 | 47.8 |  | 
AAAAAACAUGAGGAUCACCCAUGUCGAAAGACAUGAGGAUAUGUGUGGAAACCAUACUAUACAGAAGGCAUAAAAA |  |  | 37.8 | 371
AACAAUCUAUCUGAGGAUAUCAUGAAAAAAACAUGAGGAUCACCCAUGUGCAGGAAAACUGCAUAUGAGAAGGCAGAUAGAUUGC |  |  | 590 | 26.8
CUGUGACGGUGCGCAAGUGGACGGAGAAGGCACACAUGAGGAUCACCCAUGUGAGCCUGCUAUUGUGAGGAUAUCCGUUCGUAC | 5.52 | 7.02 |  | 
GUGGUACAUGAGGAUCACCCAUGUGUGGGCGCGUGAGGAUAUGUCCGUACCUGGCGUACGAUAGAAGGCAUGGUGC |  |  | 73.9 | 34.6
UCUUAUUGCAAGGAUAUGCUUUUUAUUUCUUUUGCAGAAGGUGCAACAUGAGGAUCACCCAUGUUUCCGGGUAU | 24.1 | 59.5 |  | 
GCCGGUUCAGUUAGGAUAUUCGACACACCUCUCUAGAAGAAGGAACAUGAGGAUCACCCAUGUGAUUCCUACCG | 46.7 | 56.6 |  | 
UUGAUAUUGUAAGGAUAUACUCUGUGAUGAAGAGUAGAAGGUACUUACAUGAGGAUCACCCAUGUUUAACGAGAUACUAAUCGU |  |  | 48.9 | 20
GGUCCAACAUGAGGAUAUAGCACCUUAUUGGUGCUAGAAGGCGUGUCGGUAGACAUGAGGAUCACCCAUGUAUUACAUUGGACC |  |  | 93.2 | 22.4
UCGAACGGAAACAAAGUCGAUAGACAUGAGGAUCACCCAUGUAAGGAUAUGCCUACUAAAAGUAGGCAGAAGGUACGCGUUCGA | 18.9 | 28.1 |  | 
AUAAUUUUAUAAUUCUAUAUAUUCAGAAGGCAUAACAUGAGGAUCACCCAUGUAAAUUAAUGUUAUGAGGAUAUGAUUCGGUUA | 13.9 | 67.3 |  | 
CCAGCGAGUGUGAGGAUAUGCUGGUCCUUGGAUCAGCAGAAGGCACAUGAGGAUCACCCAUGUGAAAACGUUGG | 28.8 | 179 |  | 
GUGUUACAUGAGGAUCACCCAUGUUGUUGUAGAUAAGGAUAUAUGGUAACGAGAGAAAUAAUAGAAGGUAUUAGGC |  |  | 37 | 31.6
AUGGAUAUCACAGGAUAUGCUAAGGAUACCUUAGCAGAAGGGUGAUCCAUCCUAUGGCUGCACAUGAGGAUCACCCAUGUGUCC |  |  | 124 | 11.8
GCAUGCAAGUAGAAGGUCGGAUAUUUUGAUACCGAAGGAUAUACAGAAUCAUAUCCACAUGAUAACAUGAGGAUCACCCAUGUA | 21.4 | 26.7 |  | 
CUUCGACAUGAGGAUCACCCAUGUCAGGAUAUUGUGUAUCGGGUUUUUUACGGAAAGGCAAGAAGGGAUGUGUG | 29.7 | 24.8 |  | 
UGAAAUCAUGUAGGAUAUGCAUGGCGAAGCUACGCAGAAGGACAUGAGGAUCACCCAUGUUAUAGCUACCCGUUACGGUGGCAA | 135 | 155 |  | 
GUACCUUAUGAGAAGGCGAUCAUGAAACAUGAUCGAGGAUAUCAUGUAAACAUGAGGAUCACCCAUGUAUGGGUAUUAUGGUAG |  |  | 40.8 | 11.3
UUGGGCGUCGUAGGAUAUGUAGGAUAUUCCUACAUGAGGAUCACCCAUGUUGACAUGGAAGAAGGACAGAAGGACGAUGUCCAU |  |  | 278 | 4.67
UUCACGUUAGUAGGAUAUCCGACAUGAGGAUCACCCAUGUCAACAUGGCUCUAGGGAAGUUGUUAGGAGAAGGGCUUUUAAAUA |  |  | 11.9 | 10.3
UUUUUGUGAGGAUAUGCAAUAUCUUCUAUUUAUUAUUAAUUGCAGAAGGCACAUGAGGAUCACCCAUGUAUUUU | 19.2 | 24.2 |  | 
CUCUUUGUUGAGGAUAUGCACCAGCUCACUGACGCAGAAGGCGACACAUGAGGAUCACCCAUGUCAGUUCGCGU | 17.4 | 21.5 |  | 
